This is one part of a sample in which hits are shown more often than they occur.
XBP1 UPR activ: adaptive UPR (XBP1) activation. CHO-XBP1 luciferase reporter, IRE1-XBP1 UPR activation, luminescence; percent of tunicamycin response, DMSO as zero. activation, % at 20 µM. hit rate 0.33% among 330,000. AID 463104;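 active = versus positive control, 20 µM dose yields 30% or more activation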
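Material: CHO-XBP1 cells stably carrying IRE1-XBP1-driven luciferase reporter / Amount: 1000 cells per well / Compound: 20 µM, 1% DMSO / Times: 6 h treatment, 37 °C / Detection: luciferase luminescence / Measure: % activation of reporter signal versus tunicamycin and DMSO controls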
TbMetRS inhib: Trypanosoma brucei MetRS inhibition; purified T. brucei MetRS, ATP depletion, Kinase-Glo luminescence; inhibition, % at 11.9 µM; hit rate 0.4% among 360,000; AID 624268;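 active = inhibition above a per-plate cutoff of the control wells' mean inhibition plus 3 SD, cut at about 5.5% in these data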
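technique = Kinase-Glo luminescence, ATP depletion format | system = purified MetRS (methionyl-tRNA synthetase) enzyme from Trypanosoma brucei | timing = 15 min preincubation, 2 h reaction, all 25 °C | evaluation = percent inhibition versus plate control medians | dosing = single dose, 11.9 µM final nominal, 0.9% final DMSO | also added = substrates ATP, L-methionine and bulk Escherichia coli tRNA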
V-ATPase pH: regulators of yeast V-ATPase proton transport. S. cerevisiae, pHLuorin cytosolic pH fluorescence. AID 504577. response, % at 10 µM. hit rate 0.37% among 350,000; in the data active = response mostly above about 7.3%, no sharp cut-off; inactive = mostly below about 5.4%; also: actives read high
CHOP inhibitor: CHOP inhibition in unfolded protein response | CHO-K1 CHOP-promoter luciferase, tunicamycin-induced, 15-18 h | inhibition, % at 10 µM | hit rate 3.8% among 220,000;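 active = compounds that reduced the stress-induced luciferase reporter signal by more than about 70% of percent inhibition, limit read from the data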
CHOP UPR activ: apoptotic UPR (CHOP) activation; activation, % at 10 µM; CHO-CHOP luciferase reporter, luminescence; percent of tunicamycin response over DMSO baseline; hit rate 0.34% among 330,000;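 active = at 10 µM dose, activation of 40% or more, normalized to positive control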
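Evaluation: % reporter activation, DMSO baseline versus tunicamycin full activation; System: CHO-CHOP luciferase reporter cell line; Input: 500 cells/well; Incubation: 6 h compound treatment, 37 °C; Measured by: Steady-Glo luciferase luminescence; Dosing: one dose, 10 µM in 0.5% DMSO; Buffer or medium: F12 medium, 10% FBS; Benchmarks: positive tunicamycin 10 µg/mL, negative DMSO alone.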
Of the large screens only hits and unclear results are named; the others gave an inactive call.

NC(=O)COC(=O)CCCSc1nc2ccccc2s1	none
COc1ccc(/C=N/n2cc(-c3ccc(OC)cc3)nc2N)cc1	CHOP inhibitor 70
CCc1cc2c(COC(=O)c3c(C)noc3C)cc(=O)oc2cc1O	CHOP inhibitor 95.3
O=C(N/N=C/c1ccc(F)cc1)c1sccc1OCc1ccc(F)cc1	none
CCN(CC(=O)Nc1ccccc1Br)C1CCCCC1	CHOP inhibitor 72.6
CCN(CC)C(=O)c1cccc(-c2csc(C(C)(O)c3ccncc3)n2)c1 (stereo not drawn)	none (no result: XBP1 UPR activ, V-ATPase pH, CHOP inhibitor, CHOP UPR activ)
CCCN(CC(=O)Nc1ccccc1C)C(=O)CCl	none
CCOC(=O)N1CCN(C(=O)C[C@@H]2C[C@@]3(C(=O)OC)CCCCC=C3N(Cc3cccc4ccccc34)C2=O)CC1	none (no result: XBP1 UPR activ, V-ATPase pH, CHOP inhibitor, CHOP UPR activ)
CCOC(=O)C1C(=O)NC(N2CCCCC2)=NC1c1ccco1 (stereo not drawn)	V-ATPase pH 15
O=c1ccc(-c2ccccc2)nn1Cc1ccc(F)cc1	none (no result: CHOP inhibitor)
C=CCc1ccccc1OCC(O)CN1CCN(c2ccccc2F)CC1 (stereo not drawn)	CHOP inhibitor 77.8
CC(C)OC(=O)CSc1ncnc2c1cnn2Cc1ccccc1	CHOP inhibitor 75
O=C(NCCc1ccccc1F)N[C@@H](Cc1ccccc1)C(=O)O	none (no result: CHOP inhibitor)
Cc1ccc(NC(=O)NC2(C(=O)NCc3ccccc3)CCCCC2)cc1	none
CC(=O)c1ccc(Sc2nnnn2-c2ccccc2)c([N+](=O)[O-])c1	none
O=C(NCCCN=C1NS(=O)(=O)c2ccccc21)c1ccc(Cl)cc1	none (no result: CHOP inhibitor)
CCn1ccnc1CN(C)Cc1cn(-c2ccc(C)cc2)nc1-c1ccc(F)cc1	CHOP inhibitor 75
CCOC(=O)c1c(NC(=O)CC(C)C)sc(C(C)=O)c1C	none
Cc1nnc(Sc2cc(NCCCO)c([N+](=O)[O-])c3nonc23)s1	none (no result: XBP1 UPR activ, CHOP UPR activ)
Cc1ccccc1CN(C)C(=O)c1ccc2ccccc2n1	none (no result: CHOP inhibitor)
c1cc2c(cc1C1=NNC(=NC3CC3)SC1)OCCO2	CHOP inhibitor 98.0
CCOC(=O)Cc1ccc(NC(=O)c2ccccc2Br)cc1	none
O=C(COC(=O)COc1ccc(Cl)cc1)NC1CC1	none (no result: CHOP inhibitor)
COC(=O)c1cnc(SCC(=O)c2ccccc2)n1C	none (no result: CHOP inhibitor)
CC1=CSC2=NC(=O)/C(=C\c3cccn3-c3ccc([N+](=O)[O-])cc3)C(=N)N12	CHOP inhibitor 87
CSc1nsc(/C=C/Nc2ccc(C)cc2)c1C#N	none
C=C(C)C1CC=C(C)/C(=N/NC(=O)COc2ccc(C)cc2)C1 (stereo not drawn)	CHOP inhibitor 70
CC(=O)NC1=C(N(C)C2CCS(=O)(=O)C2)C(=O)c2ccccc2C1=O (stereo not drawn)	CHOP inhibitor 75.0
COc1ccccc1-n1c(-c2ccc(NS(C)(=O)=O)cc2)n[nH]c1=S	CHOP inhibitor 93.3
S=C(NCCSCc1ccc(Cl)cc1Cl)Nc1ccccc1	TbMetRS inhib 69.7, CHOP inhibitor 81.0
Cc1cc(C(=O)CSc2nc3ccccc3c(=O)n2C)c(C)n1CC1CCCO1 (stereo not drawn)	CHOP inhibitor 74 (no result: XBP1 UPR activ, TbMetRS inhib, V-ATPase pH, CHOP UPR activ)
Cc1nn(Cc2ccccc2)c(Cl)c1/C=N/NC(=O)CNc1cccc(C(F)(F)F)c1	CHOP inhibitor 94
Cc1nc(SCC(=O)Nc2nc3ccccc3s2)c(C#N)c(C)c1C	CHOP inhibitor 102
CC(C)(C)OC(=O)N1CCC(CNC(=O)c2ccc(F)cc2)CC1	none
Cc1ccc(S(=O)(=O)N2CCCCC2)cc1NC(=O)c1cc2ccccc2o1	V-ATPase pH 26.9 (no result: CHOP inhibitor)
CC(=O)N1c2ccccc2C(C)CC12CCCCC2 (stereo not drawn)	CHOP inhibitor 85
OCCN(Cc1ccccc1)Cc1ccc(C(F)(F)F)cc1	CHOP inhibitor 91.4
C#CCN1CCc2onc(-c3ccc(Br)cc3)c2C1=O	none (no result: XBP1 UPR activ, V-ATPase pH, CHOP inhibitor, CHOP UPR activ)
COc1cc(C(=O)NC23CC4CC(CC(C4)C2)C3)cc(OC)c1OC	none (no result: CHOP inhibitor)
CCOc1ccc(NC(=S)NC(=O)c2c(Cl)c(C)nn2C)c([N+](=O)[O-])c1	CHOP inhibitor 73

Source: PubChem (several laboratories)
